Sequences and labels used below:
B1: tRNA (parent)
chain: GUUCCGUUGGCGUAAUGGUAACGCGUCUCCCUCCUAAGGAGAAGACUGCGGGUUCGAGUCCCGUACGGAACG

Fewer inactive variants are shown than the library holds. Where only a bound is given, the exact number is not on record here.

In this series the parent is B1. Kind of series: yeast fitness relative to wild type (ratio to wild type); higher = fitter; tRNA-Arg(CCU), competitive growth, 37 C, YPD. The method in brief:
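A pool of Saccharomyces cerevisiae strains, each with a tRNA-Arg(CCU) gene variant at the native genomic locus, was competed in YPD at 37°C for 24 hours across six parallel replicates. The variants had been chemically synthesised at a 3% per-site mutation rate over 69 sites, and gene amplicons before and after competition were read by 100-nucleotide paired-end sequencing. Darwinian fitness relative to wild type rested on changes in genotype frequencies. Genotypes required ≥ 100 starting reads, and estimates < 0.5 were set to 0.5.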
Take GUUCCGUUGACGUAAUAGUAACGCGUCUCGCUCCUAAGGAGAAGACUGCGGGUUCGAGUCCCGUACUGAACG [G10A G17A C30G G67U]: the yeast fitness is no more than 0.5.
Turning to GUUCCGUUGACGUAAUCGUAACGCGUCUCGCUGCUAAGGAGAAGACUGCGGGUUCGAGUCCCGUACGGAACG [G10A G17C C30G C33G], the yeast fitness came to 0.578.
In the case of GUUCCGUUGACGUAAUGGUAACGCGUCUCCCUCCUAAGGAGAAGACUGCAGGUUCGAGACACGUAGGGAACG [G10A G50A U59A C61A C66G], the yeast fitness came out at 0.606.
With GUUCCGUUGACGUAAUGGCAACGCGUCUCCCUCCUAAGGAGAAGACUAGGGGUUCGAGUCCCGUACGGAACG [G10A U19C G48A C49G] the figure was 0.56; with GUUCCGUUGACCUAAUGGUAACGCGUCUCCUUCCUAAGGAGAAGACUGCGGGUUCGAGUCCCGUACGGAACG [G10A G12C C31U], 0.62; with GUUCCGUUGACGUAAUGGUAACGCGUCUCCCUCCUAAGAAGAAGACUGCGGGUUCGAGUCCCGUCGGGAACG [G10A G39A A65C C66G], 0.556.
For the variant GUUCCGUUGACGUAAUAGUAACGCGUCUCGCUCCAAAGGAGAAGACUGCAGGUUCGAGUCCCGUACGGAACG [G10A G17A C30G U35A G50A], the yeast fitness came out at 0.626.
Regarding GUUCCGUUGACGUAAUGGAAACGCGUCUCCCUCCUAAGGCGCAGACUGCGGGUUCGAGUCCCGUACGCAACG [G10A U19A A40C A42C G68C], the yeast fitness came to 0.582.
Turning to GUUCCGUUGACGGAAUGGUAACGCGUUUCCCUCCUAAGGAGAAGAGUGCGGGUUCGAGUCCCGUACGGCACG [G10A U13G C27U C46G A69C], the yeast fitness came to 0.506.
In the case of GUUCCGUUGACGUAAUGGUAACGCGACUCCCUCCUAAGGAGAAGACUGCGGGUUCGAGUCCCGUAUGGAACG [G10A U26A C66U] it was 0.537; in that of GUUCCGUUGACGUAAUGGUAACCCGUCUCCCUCCUAAGGAGAAGGCUGCGGGUUCGAGUCCCGUUCGGAACG [G10A G23C A45G A65U], no more than 0.5.
As for GUUCCGUUGACGUAAUGGUAACCCGUCUUCCUCCUCAGGAGAAGACUGGGGGUUCGAGUCCCGUACGGACCG [G10A G23C C29U A36C C49G A70C], the yeast fitness was found to be 0.553.
GUUCCGUUGACGAAAUGGUAACGCGUCUUCCUCCUAAGGAGAAGACUGGGGGUUCGAGUCCCGUACGGAACG [G10A U13A C29U C49G]: the yeast fitness is no more than 0.5.
In the case of GUUCCGUUGACGUAAUGGUAACGCCUCUCCCUCCUAAGGAGAAGACUGCGGGUUCGAGUCCCGUACGGAACG [G10A G25C] it was 0.656; in that of GUUCCGUUGACGACAUGGUAACGCGUCUCCCUCCUAAGGCGAAGACUGCGGGUUCGAGUCCGGUACGGAACG [G10A U13A A14C A40C C62G], no more than 0.5; in that of GUUCCGUUGACGUAAUGGUAACGCAUCUCCCUCCUAAGGAGAAGACUGCGGGUUCGAGUCCUGUACGGAACG [G10A G25A C62U], no more than 0.5.
In the case of GUUCCGUUGACGUAAAGGUAACGCGUCUCCCUCCUAAGGAGAAGACUACGGGUUCGAGUCCCGUUCGGAACG [G10A U16A G48A A65U] it was no more than 0.5; in that of GUUCCGUUGACGUAAUGGUAACGCGUCUCCCUCCUAAGGAAAAGACUGUGGGAUCGAGUCCCGUACGGAACG [G10A G41A C49U U53A], no more than 0.5.
As to GUUCCGUUGACGUAAUCGUAACGCGUCUCCUUCCUAAGGAGAAAAAUGCGGGUUCGAGUCCCGUACGGAACG [G10A G17C C31U G44A C46A], the yeast fitness was no more than 0.5.
Consider GUUCCGUUGACGUAAUGGUAACGCGUCUCCCUCCUAAGGAGAAGACUGCGGGUUCGACUCCCGUUCGGAACG [G10A G58C A65U], for which the yeast fitness is no more than 0.5.
GUUCCGUUGACGAAAUGGUAACGCGUCUCCCUCCUAAGGAGAAGACUGCGGGUUCGAGUCCCGUACGGAACG [G10A U13A]: the yeast fitness was found to be 0.684.
Regarding GUUCCGUUGACGUAAUAGUAACGCGUCUCCCUCCUGACGAGAAGUUUGCGGGUUCGAGUCCCGUACUGAACG [G10A G17A A36G G38C A45U C46U G67U], the yeast fitness was no more than 0.5.
As for GUUCCGUUGACGUAAUGGAAACGCGUCUCCCUCCUAAGGAGAAGACUGCGGGUUCGAGUCCCGUACGGAACG [G10A U19A], the yeast fitness stood at 0.729.
With GUUCCGUUGACGUAAUCGUAACGCGUCUCCCUCCUAAGGAGAAGACUGCGGGUUCGAGUCCCGUACGGUACG [G10A G17C A69U] the figure was no more than 0.5; with GUUCCGUUGACGUAAUGGUAACGCGUCUCCCUCCUAAGGAGAAGACUGCGGGUUCGAGUCCCGUACGAAGCG [G10A G68A A70G], 0.596; with GUUCCGUUGACGUAAUGGUAACGCGUCUCCCUCCUAAGGAGAAAACUGCGGGUUCGAGUCCCGUAUGGAACG [G10A G44A C66U], 0.534.
For the variant GUUCCGUUGACGUAAUGGAAACGCGUCUCCCUCCUAAGGAGAAGAAUGCGGGUUCGAGUCCCGUACGGAACG [G10A U19A C46A], the yeast fitness was found to be 0.542.
In the case of GUUCCGUUGACGUAAUGGUAACCCGUCUUCCUCCUCAGGAGAAGACUGCGGGUUCGAGUCCCGUACGGAACG [G10A G23C C29U A36C], the yeast fitness came to 0.532.
As for GUUCCGUUGACGAAAUGGUAACGUGUCUCCCUCCUAAGGAGAAGCCUGCGGGUUCGAGUCCCGUGGGGAACG [G10A U13A C24U A45C A65G C66G], the yeast fitness was no more than 0.5.
Consider GUUCCGUUGACGUAAUGGUAACGCGUCUCCCUCCUAACGAGAAGACUGCGGGUUCGAGUCCCGUACUGAACG [G10A G38C G67U], for which the yeast fitness is no more than 0.5.
Regarding GUUCCGUUGACGUAAUAGUAACGCGUCCCCGUCCUAAGGAGAAGACUGCGGGUUCGAGUCCCGUACCGAACG [G10A G17A U28C C31G G67C], the yeast fitness was no more than 0.5.
As for GUUCCGUUGACGUAAUGGUAACGCGACUCCCUCCUAAGGAGAGGACUGCGGGUUCGAGUCCCGUACGGAUCG [G10A U26A A43G A70U], the yeast fitness was no more than 0.5.
Regarding GUUCCGUUGACAUAAUUGUAACGCGUCCCCCUCCUAAGGAGAAGACUGCGGGUCCGAGUCCCGUACGGAACG [G10A G12A G17U U28C U54C], the yeast fitness was no more than 0.5.
For the variant GUUCCGUUGACGUAAUGGUAACGCGUCUCCCUCCUAAGGAGAAGACUGCGGGUUCGACUCCCGUACGGAUCG [G10A G58C A70U], the yeast fitness is 0.701.
For GUUCCGUUGACGCAAUGGUAACGCGUCUCCGUCCUAAGGAGAAGACUGCGGGUUCGCGUCCCGUACGGAACG [G10A U13C C31G A57C], the yeast fitness was found to be 0.587.
On to GUUCCGUUGACGUAAUCGUAACGCGUCUCGCUGCUAAGGAGAAGUCUGCGGAUUCGAGUCCCGUACGGAUCG [G10A G17C C30G C33G A45U G52A A70U], for which the yeast fitness was no more than 0.5.
Regarding GUUCCGUUGACAUAAUGGUAACGCGUCUCCCUCUUAAGGAGAAGUCUGGGGGUUCGAGUCCCGUACGGAACG [G10A G12A C34U A45U C49G], the yeast fitness was no more than 0.5.
Consider GUUCCGUUGACGUAAUGGUAACGCGUCUCCCUCCUAAAGAGAAGGCUGCGGGUUCGAGUCCCGUACGGAGCG [G10A G38A A45G A70G], for which the yeast fitness is no more than 0.5.

Values taken from the RNAGym collection of RNA variant scans (doi:10.1126/science.aae0568).
